The source made the active and inactive calls. No cut-off for these calls is given here.
Experiments:
Mus musculus [1] = assay: Toxicity in C57BL/6J mouse assessed as pathological changes in spleen at 5 mg/kg, po for 3 weeks; assay type: organism-based; parameters: dose 5 mg/kg, route oral; details: in vivo, 504 h
How it was run: (§1)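 Mice were dosed orally at 5 mg/kg for 3 weeks, with saline-treated controls. Major organs were examined for pathological changes, and a complete blood count was done.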

[2] = biological target: BDNF/NT-3 growth factors receptor (Rattus norvegicus) (UniProt Q63604); assay: Agonist activity at TrkB in E17 rat primary cortical neurons at 500 nM after 5 mins by immunoblotting; assay type: functional, cell-based; details: Cerebral cortex neuron
How it was run: (§2)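 Rat primary cortical neurons were exposed to 500 nM compound for various times between 5 and 180 min. Lysates were immunoblotted for TrkB, Akt and MAPK phosphorylation.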

[3] = biological target: BDNF/NT-3 growth factors receptor (Rattus norvegicus) (UniProt Q63604); assay: Agonist activity at TrkB in E17 rat primary cortical neurons assessed as AKT phosphorylation at S473 at 500 nM by ELISA; details: Cerebral cortex neuron
Mus musculus [4] = assay: Agonist activity at TrkB in C57BL/6J mouse brain assessed as TrkB 706 phosphorylation at 1 mg/kg, po at 1 hr by immunoblotting; assay type: functional, organism-based; parameters: dose 1 mg/kg
How it was run: (§3)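 C57BL/6J mice got a single oral dose of 1 mg/kg. Brains were collected at several time points, about 1 to 16 h after dosing. Lysates were immunoblotted for TrkB phosphorylation and for downstream Akt and MAPK phosphorylation.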

Mus musculus [5] = assay: Antidepressant activity in C57BL/6J mouse assessed as decrease in immobility at 5 mg/kg, po administered for 21 days measured last 4 mins of total 6 mins observation time by forced swim test; assay type: functional, organism-based; parameters: dose 5 mg/kg
How it was run: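 Male C57BL/6J mice, 2–3 months old, were gavaged with saline or compound at 5 mg/kg for 21 days. Mice were acclimated to the test room for 2 days. There was no pre-swim. Each mouse swam for 6 min in a 16 cm cylinder of water 14 cm deep at 24 °C. Immobility was scored blind over the last 4 min; mean ± SEM, ANOVA.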

Mus musculus [6] = assay: Toxicity in C57BL/6J mouse assessed as pathological changes in lungs at 5 mg/kg, po for 3 weeks; assay type: organism-based; parameters: dose 5 mg/kg, route oral; details: in vivo, 504 h; how it was run: as §1
Mus musculus [7] = assay: Toxicity in C57BL/6J mouse assessed as pathological changes in liver at 5 mg/kg, po for 3 weeks; assay type: organism-based; parameters: dose 5 mg/kg, route oral; details: in vivo, 504 h; how it was run: as §1
[8] = biological target: BDNF/NT-3 growth factors receptor (Rattus norvegicus) (UniProt Q63604); assay: Agonist activity at TrkB in E16 rat embryonic cortical neurons assessed as inhibition of glutamate-induced caspase 3 activation at 50 to 500 nM after 30 mins followed by 16 hrs of 50 uM glutamate-challenge by ELISA; assay type: functional
How it was run: (§4)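 Cortical neurons from E16 rat embryos were pretreated with the indicated compound concentrations for 30 min. They were then challenged with 50 µM glutamate for 16 h. Active caspase-3 in the lysates was measured by ELISA.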

Mus musculus [9] = assay: Neuroprotective activity in TrkB F616A knock in mouse assessed as inhibition of kainic acid-induced caspase 3 activation in brain homogenates at 5 mg/kg, po administered 4 hrs prior to kainic acid challenge measured after 4 days by immunoblotting in presence of TrkB F616A inhibitor 1NMPP1; assay type: functional, organism-based; parameters: dose 5 mg/kg
How it was run: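 TrkB F616A knock-in mice, 2–3 months old, were given 1NMPP1 at 25 µM in drinking water one day beforehand. They were then gavaged with compound at 5 mg/kg, followed 4 h later by kainic acid at 20 mg/kg. Brains were taken 4 days later, homogenized and ultracentrifuged. 40 µg of supernatant was immunoblotted.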

[10] = biological target: BDNF/NT-3 growth factors receptor (Rattus norvegicus) (UniProt Q63604); assay: Agonist activity at TrkB in E17 rat primary rat cortical neurons assessed as AKT phosphorylation at Ser 473 at 10 to 50 nM after 15 mins by titration assay; assay type: functional
How it was run: (§5)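 Primary cortical neurons were incubated with graded concentrations, starting at 10 nM, for 15 min. Phospho-Akt Ser473 was measured by sandwich ELISA on 20 µg of lysate. Data come from 2 replicated experiment sets, given as mean ± SEM. Comparisons used one-way ANOVA against control and Student's t-test between compounds.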

Mus musculus [11] = assay: Antidepressant activity in TrkB F616A knock in mouse assessed as reduction of immobility time at 5 mg/kg, po administered for 21 days by forced swim test assay in presence of TrkB F616A inhibitor 1NMPP1; assay type: functional, organism-based; parameters: dose 5 mg/kg
Mus musculus [12] = assay: Toxicity in C57BL/6J mouse assessed as pathological changes in brain cortex at 5 mg/kg, po for 3 weeks; assay type: organism-based; parameters: dose 5 mg/kg, route oral; details: in vivo, 504 h; how it was run: as §1
Mus musculus [13] = assay: Toxicity in C57BL/6J mouse assessed as pathological changes in intestine at 5 mg/kg, po for 3 weeks; assay type: organism-based; parameters: dose 5 mg/kg, route oral; details: in vivo, 504 h; how it was run: as §1
Mus musculus [14] = assay: Agonist activity at TrkB in C57BL/6J mouse brain assessed as TrkB 706 phosphorylation at 1 mg/kg, po after 4 hrs by immunoblotting; assay type: functional, organism-based; parameters: dose 1 mg/kg; how it was run: as §3
Mus musculus [15] = assay: Toxicity in C57BL/6J mouse assessed as pathological changes in muscle at 5 mg/kg, po for 3 weeks; assay type: organism-based, Muscle tissue; parameters: dose 5 mg/kg, route oral; details: in vivo, 504 h; how it was run: as §1
[16] = biological target: BDNF/NT-3 growth factors receptor (Rattus norvegicus) (UniProt Q63604); assay: Agonist activity at TrkB in E17 rat primary rat cortical neurons assessed as AKT phosphorylation at Ser 473 at 100 nM after 15 mins by titration assay; assay type: functional; how it was run: as §5
[17] = biological target: BDNF/NT-3 growth factors receptor (Rattus norvegicus) (UniProt Q63604); assay: Agonist activity at TrkB in E17 rat primary cortical neurons at 500 nM after 10 mins by immunoblotting; assay type: functional, cell-based; details: Cerebral cortex neuron; how it was run: as §2
Mus musculus [18] = assay: Toxicity in C57BL/6J mouse assessed as affect on complete blood count analysis at 5 mg/kg, po for 3 weeks; assay type: organism-based; parameters: dose 5 mg/kg, route oral; details: in vivo, 504 h; how it was run: as §1
[19] = biological target: BDNF/NT-3 growth factors receptor (Rattus norvegicus) (UniProt Q63604); assay: Agonist activity at TrkB in E17 rat primary cortical neurons assessed as MAPK phosphorylation at 500 nM by ELISA; details: Cerebral cortex neuron
[20] = biological target: BDNF/NT-3 growth factors receptor (Rattus norvegicus) (UniProt Q63604); assay: Agonist activity at TrkB in E17 rat primary rat cortical neurons assessed as AKT phosphorylation at Ser 473 at 10 nM after 15 mins by titration assay; assay type: functional; how it was run: as §5
[21] = biological target: BDNF/NT-3 growth factors receptor (Rattus norvegicus) (UniProt Q63604); assay: Agonist activity at TrkB in E16 rat embryonic cortical neurons assessed as inhibition of glutamate-induced caspase 3 activation at 10 nM after 30 mins followed by 16 hrs of 50 uM glutamate-challenge by ELISA; assay type: functional; how it was run: as §4
[22] = Cytotoxicity at E17 rat primary cortical neurons assessed as cell death at 5 uM by LDH assay; assay type: cell-based; details: cerebral cortex neuron
HEK293 = assay: Cytotoxicity against human HEK293 cells assessed as cell death at 50 to 50000 nM after 24 hrs by LDH assay; assay type: cell-based; details: hek293, 24 h, 50 µM
[23] = biological target: BDNF/NT-3 growth factors receptor (Rattus norvegicus) (UniProt Q63604); assay: Agonist activity at TrkB in E17 rat primary rat cortical neurons assessed as AKT phosphorylation at Ser 473 at 500 nM after 15 mins by ELISA; assay type: functional
Mus musculus [24] = assay: Toxicity in C57BL/6J mouse assessed as pathological changes in heart at 5 mg/kg, po for 3 weeks; assay type: organism-based; parameters: dose 5 mg/kg, route oral; details: in vivo, 504 h; how it was run: as §1
Mus musculus [25] = assay: Toxicity in C57BL/6J mouse assessed as pathological changes in hippocampus at 5 mg/kg, po for 3 weeks; assay type: organism-based; parameters: dose 5 mg/kg, route oral; details: in vivo, 504 h; how it was run: as §1
Mus musculus [26] = assay: Agonist activity at TrkB in C57BL/6J mouse brain lysate assessed as TrkB phosphorylation at Y817 at 5 mg/kg, po administered for 21 days by immunoblotting; assay type: functional, organism-based; parameters: dose 5 mg/kg
How it was run: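 Adult male C57BL/6J mice, 8 per group, dosed orally by gavage once daily for 21 days; saline was the vehicle. Brain lysates were immunoblotted with anti-p-TrkA 794 and anti-p-TrkB 817.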

Sequence of BDNF/NT-3 growth factors receptor (Rattus norvegicus) (Q63604 whole entry): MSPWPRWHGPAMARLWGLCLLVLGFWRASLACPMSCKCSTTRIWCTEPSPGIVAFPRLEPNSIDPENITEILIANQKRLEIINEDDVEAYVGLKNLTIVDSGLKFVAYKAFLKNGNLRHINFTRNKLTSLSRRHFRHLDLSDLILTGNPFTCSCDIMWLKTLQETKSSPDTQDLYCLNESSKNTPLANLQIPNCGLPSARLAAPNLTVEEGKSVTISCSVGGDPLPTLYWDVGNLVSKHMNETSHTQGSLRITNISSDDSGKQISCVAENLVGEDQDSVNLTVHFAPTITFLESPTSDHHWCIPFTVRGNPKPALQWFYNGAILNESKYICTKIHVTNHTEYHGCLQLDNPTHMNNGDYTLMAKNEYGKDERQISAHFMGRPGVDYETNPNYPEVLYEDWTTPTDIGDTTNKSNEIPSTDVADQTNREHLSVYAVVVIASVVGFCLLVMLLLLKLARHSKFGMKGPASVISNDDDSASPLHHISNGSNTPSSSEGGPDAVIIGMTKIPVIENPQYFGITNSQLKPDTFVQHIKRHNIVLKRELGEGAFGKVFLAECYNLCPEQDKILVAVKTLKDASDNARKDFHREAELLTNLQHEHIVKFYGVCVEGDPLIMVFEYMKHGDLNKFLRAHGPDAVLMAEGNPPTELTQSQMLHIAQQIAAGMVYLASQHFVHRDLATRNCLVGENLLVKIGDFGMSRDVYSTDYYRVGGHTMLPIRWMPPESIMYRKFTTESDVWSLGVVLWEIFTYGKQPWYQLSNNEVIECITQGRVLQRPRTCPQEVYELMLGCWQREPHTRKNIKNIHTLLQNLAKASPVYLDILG

With `CN(C)c1ccc(-c2cc(=O)c3ccc(O)c(O)c3o2)cc1` as the compound, how does the Activity (Mus musculus [1]) read?
The Activity was “Non-toxic”.

What about the Activity [2] of the same compound?
Its Activity is “Active”.

What about the Activity [3] of the same compound?
The Activity was “Active”.

And the Activity (Mus musculus [4])?
Its Activity is “Active”.

What about the Activity (Mus musculus [5]) of the same compound?
Its Activity is “Active”.

And the Activity (Mus musculus [6])?
The Activity was “Non-toxic”.

What about the Activity (Mus musculus [7]) of the same compound?
The Activity was “Non-toxic”.

What about the Activity [8] of the same compound?
Its Activity is “Active”.

What about the inhibition (Mus musculus [9]) of the same compound?
Its inhibition is “inactive”.

What about the Activity [10] of the same compound?
The Activity was “Active”.

And the Activity (Mus musculus [11])?
Its Activity is “inactive”.

And the Activity (Mus musculus [12])?
Its Activity is “Non-toxic”.

What about the Activity (Mus musculus [13]) of the same compound?
The Activity was “Non-toxic”.

And the Activity (Mus musculus [14])?
The Activity was “Active”.

What about the Activity (Mus musculus [15]) of the same compound?
The Activity was “Non-toxic”.

And the Activity [16]?
Its Activity is “Active”.

What about the Activity [17] of the same compound?
Its Activity is “Active”.

And the Activity (Mus musculus [18])?
The Activity was “Non-toxic”.

What about the Activity [19] of the same compound?
The Activity was “Active”.

What about the Activity [20] of the same compound?
Its Activity is “Active”.

What about the inhibition [21] of the same compound?
The inhibition was “Active”.

And the Activity [22]?
Its Activity is “Non-toxic”.

What about the Activity (HEK293) of the same compound?
The Activity was “Non-toxic”.

What about the Activity [23] of the same compound?
Its Activity is “Active”.

What about the Activity (Mus musculus [24]) of the same compound?
Its Activity is “Non-toxic”.

And the Activity (Mus musculus [25])?
Its Activity is “Non-toxic”.

What about the Activity (Mus musculus [26]) of the same compound?
Its Activity is “Active”.

Reference: ChEMBL document CHEMBL1800034, “A synthetic 7,8-dihydroxyflavone derivative promotes neurogenesis and exhibits potent antidepressant effect” (J Med Chem, 2010)
